Laboratory results taken from article PMC4733660 (Organic & biomolecular chemistry, 2010).
Read-outs that look alike come from different tables or passages of the source.

Tests used:
Assay type in all cases: biochemical
[1] = target: PHD2 (Homo sapiens, UniProt Q9GZT9); assay: PHD2 fluorescence-based; details: for PHD2 Residual Activity (%): HTRF-based assay, enzyme concentration 20 nM, 400 μM compound concentration; for PHD2 inhibition (in words): 400 μM inhibitor concentration
[2] = target: T1, JMJD2E (Homo sapiens, UniProt B2RXH2); assay: FDH-coupled spectrophotometric turnover assay of JMJD2E; details: for JMJD2E Residual Activity (%): enzyme concentration 400 nM, 200 μM compound concentration
T1 sequence (B2RXH2 1-506): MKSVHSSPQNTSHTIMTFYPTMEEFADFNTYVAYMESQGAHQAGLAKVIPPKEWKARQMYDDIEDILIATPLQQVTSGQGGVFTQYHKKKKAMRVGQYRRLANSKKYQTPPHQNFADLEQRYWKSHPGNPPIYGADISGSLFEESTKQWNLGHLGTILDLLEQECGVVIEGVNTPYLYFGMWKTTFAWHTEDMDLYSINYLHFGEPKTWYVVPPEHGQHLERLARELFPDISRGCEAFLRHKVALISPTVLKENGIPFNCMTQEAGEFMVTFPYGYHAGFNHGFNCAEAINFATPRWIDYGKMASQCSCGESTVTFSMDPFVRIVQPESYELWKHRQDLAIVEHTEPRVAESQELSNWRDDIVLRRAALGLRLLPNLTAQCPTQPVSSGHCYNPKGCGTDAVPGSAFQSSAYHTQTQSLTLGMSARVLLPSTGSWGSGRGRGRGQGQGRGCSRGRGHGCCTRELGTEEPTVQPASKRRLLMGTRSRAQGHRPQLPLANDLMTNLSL

[3] = target: T2, formaldehyde dehydrogenase (FDH) (Pseudomonas putida, UniProt P46154); assay: FDH counterscreen, spectrophotometric assay; details: enzyme concentration 50 μM, 200 μM compound concentration
T2 sequence (P46154 1-399): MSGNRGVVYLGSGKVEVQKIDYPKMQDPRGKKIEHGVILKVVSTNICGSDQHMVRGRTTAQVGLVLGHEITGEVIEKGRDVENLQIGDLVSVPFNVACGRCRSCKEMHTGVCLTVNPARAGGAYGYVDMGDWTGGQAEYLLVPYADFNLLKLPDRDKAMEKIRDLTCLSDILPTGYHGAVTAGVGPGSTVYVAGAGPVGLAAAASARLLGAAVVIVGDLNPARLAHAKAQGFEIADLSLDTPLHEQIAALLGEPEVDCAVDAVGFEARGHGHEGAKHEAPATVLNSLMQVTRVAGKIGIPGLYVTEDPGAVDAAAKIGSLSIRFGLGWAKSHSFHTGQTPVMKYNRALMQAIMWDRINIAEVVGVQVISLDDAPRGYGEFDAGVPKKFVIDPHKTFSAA
Procedure, shortened: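 Counterscreen run on the coupling enzyme alone to exclude false JMJD2E hits from FDH inhibition. FDH turnover of formaldehyde with NAD+ followed spectrophotometrically. Enzyme 50 μM; test compound at 200 μM; activity expressed as residual % of uninhibited FDH.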

PHD2, sequence (Q9GZT9 whole entry): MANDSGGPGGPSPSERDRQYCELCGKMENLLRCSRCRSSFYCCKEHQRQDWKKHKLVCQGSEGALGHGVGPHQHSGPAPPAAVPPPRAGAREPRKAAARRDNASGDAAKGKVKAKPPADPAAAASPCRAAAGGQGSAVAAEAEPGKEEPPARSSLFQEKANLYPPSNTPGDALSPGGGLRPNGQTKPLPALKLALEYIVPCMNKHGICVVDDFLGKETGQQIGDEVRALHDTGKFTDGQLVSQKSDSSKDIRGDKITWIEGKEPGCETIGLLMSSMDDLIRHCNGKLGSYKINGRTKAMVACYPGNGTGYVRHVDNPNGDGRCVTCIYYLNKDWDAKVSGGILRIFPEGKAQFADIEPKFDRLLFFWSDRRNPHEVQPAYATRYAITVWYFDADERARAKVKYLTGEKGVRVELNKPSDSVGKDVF

Compound | PHD2 Residual Activity (%) [1] [%] | JMJD2E inhibition (in words) ([2]; FDH-coupled assay) | IC50 ([2]; read-out: JMJD2E IC50, FDH-coupled assay) [µM] | PHD2 inhibition (in words) [1] | FDH Residual Activity (%) [3] [%] | JMJD2E Residual Activity (%) ([2]; FDH-coupled assay) | IC50 [2] [µM]
Nc1c(C(=O)O)ccnc1C(=O)O [Compound 50, 3-amino-2,4-PDCA] | 23 | highly active | ~0.1 |  |  |  | 
O=C(O)c1ccnc(C(=O)O)c1Oc1ccccc1 [Compound 36, 3-Phenoxypyridine-2,4-dicarboxylic acid] | 88 | inactive |  | inactive | 91 | 48 | 
O=C(O)c1ccnc(C(=O)O)c1 [Compound 5, 2,4-pyridine dicarboxylic acid, reference compound] | 22 |  |  |  | 100 | 0 | 
O=C(O)c1ccnc(C(=O)O)c1-c1ccccc1 [Compound 34, 3-Phenylpyridine-2,4-dicarboxylic acid] | 100 |  |  |  | 100 | 84 | 
O=C(O)c1ccnc(C(=O)O)c1Nc1ccccc1 [Compound 37, 3-(Phenylamino)pyridine-2,4-dicarboxylic acid] | 100 | potent |  | do not inhibit PHD2 | 83 | 0 | 
O=C(O)c1ccnc(C(=O)O)c1/C=C/c1ccccc1 [Compound 35, (E)-3-Styrylpyridine-2,4-dicarboxylic acid] | 85 | some recovery of inhibitory potency |  |  | 87 | 25 | 66
